Many of the other results were omitted from the sample, so hits are more common in it than they were.
XBP1 UPR activ: activators of adaptive arm of unfolded protein response (XBP1) | CHO-XBP1 luciferase reporter, IRE1-XBP1 UPR activation, luminescence; percent of tunicamycin response, DMSO as zero | actives 0.33% (n = 330,000) | activation, % at 20 µM | AID 463104;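 active = versus positive control, 20 µM dose yields 30% or more activation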;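 note: 100% = tunicamycin at 10 µg/mL and 0% = DMSO only wells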
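Material: CHO-XBP1 cells stably carrying IRE1-XBP1-driven luciferase reporter | Medium: F12 with 10% serum | Compound dosing: 20 µM single concentration, DMSO 1% | Incubation: Overnight seeding at 37 °C, 6 h compound treatment at 37 °C | Detection: Steady-Glo luminescence read | Read-out basis: % activation of reporter signal versus tunicamycin and DMSO controls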
Dynein cargo inh: blocks dynein driven cargo transport along microtubules | actives 0.47% (n = 220,000) | z-score, hits read low | 3617.4 mouse cells, GR-EGFP nuclear translocation imaging; test concentration mostly 20 µM; stimulated with dexamethasone, 1 µM; stronger effect = lower value;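 active = plate z-score of nuclear minus cytoplasmic receptor signal below a set negative limit, without overly bright fluorescence or cell loss, cut at about -3.5 in these data, passing the limit was not always enough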;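 note: z-score of nuclear minus cytoplasmic ring GR-EGFP intensity difference per well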
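Buffer or medium: Induction medium lacking tetracycline, stripped serum | Also added: Dexamethasone agonist, 1.0 µM final, for 30 min | Timing: 48 h induction, 1 h compound, 30 min dex at 37 °C | Detection: Formaldehyde fixation, Hoechst nuclear stain, 10x automated fluorescence imaging | Measure: Nuclear versus cytoplasmic GR-EGFP signal, averaged per well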
CHOP inh: blocks CHOP induction under ER stress; CHO-K1 CHOP-promoter luciferase, tunicamycin-induced, 15-18 h; inhibition, % at 10 µM; actives 3.8% (n = 220,000);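 active = compounds that reduced the stress-induced luciferase reporter signal by more than about 70% of percent inhibition, limit read from the data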;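 note: 0% = tunicamycin plus vehicle and 100% = wells without tunicamycin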
Lmaj promast: reduces viability of Leishmania major promastigotes; resazurin fluorescence viability; inhibition, % at 10 µM; actives 9% (n = 200,000); AID 1063; in the data active = inhibition above about 50%;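 note: promastigotes grown with compound for 44 hours at 28 °C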
UPR CHOP act: activators of apoptotic arm of unfolded protein response (CHOP); activation, % at 10 µM; actives 0.34% (n = 330,000); CHO-CHOP luciferase reporter, UPR activation, luminescence; percent of tunicamycin response over DMSO baseline;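 active = at 10 µM dose, activation of 40% or more, normalized to positive control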;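 note: 100% = tunicamycin at 10 µg/mL and 0% = DMSO alone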
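Test system: CHO CHOP reporter cells. Input: 500 CHO-CHOP cells per well. Medium: F12 with 10% FBS. Technique: luciferase luminescence. Measure: percent activation relative to tunicamycin control. Dosing: 10 µM compound, 0.5% DMSO. Timing: 16-18 h cell attachment, then 6 h compound exposure, 37 °C.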
T cruzi repl: blocks replication of Trypanosoma cruzi; T. cruzi beta-gal in NIH3T3, luminescence, 90 h; inhibition, % (test concentration not listed); actives 1.4% (n = 300,000); AID 1885;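 active = mean inhibition across valid replicates above about 55%, limit read from the data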;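 note: signal also drops with host cell toxicity which is not excluded here; 0% = plate median of DMSO wells and 100% = zero luminescence signal; higher percent means less beta-gal luminescence so fewer parasites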
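assay system = mouse NIH/3T3 fibroblasts infected with β-gal-expressing T. cruzi Tulahuen C4 | input = 5,000 NIH/3T3 host cells per well | buffer or medium = DMEM plus 2% FBS | timing = 3 h host attachment, then at least 90 h co-culture | measured by = GalScreen luminescence, 60 min | evaluation = luminescence reflecting intracellular parasite burden, expressed as percent inhibition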
UPR CHOP confirm: apoptotic UPR (CHOP) activation, confirmed; shares compounds with UPR CHOP act; CHO-CHOP cells, CHOP-luciferase reporter luminescence; percent of tunicamycin response, DMSO as zero; activation, % at 10 µM; actives 64% (n = 1,000); AID 463112; in the data active = activation above about 33%;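 note: 0% = DMSO wells and 100% = tunicamycin 10 µg/mL wells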
An asterisk follows results filed as active; ? = inconclusive; / = not tested or not shown.

SMILES | XBP1 UPR activ | Dynein cargo inh | CHOP inh | Lmaj promast | UPR CHOP act | T cruzi repl | UPR CHOP confirm
COC(=O)Cn1c(C(=O)N2CCCC2)cc2c1C[C@H]1CN(C(=O)c3ccccc3)[C@@](Cc3ccc(F)cc3)(C(=O)OC)[C@@H]21 | 0 | -0.19 | 30 | 15 | -2 | / | /
COc1cc(C(=O)Oc2c(CN3CCOCC3)cc(Cl)c3cccnc23)cc(OC)c1OC | 24 | -0.71 | 29 | 100* | 62* | 30 | 56*
CN(c1ccccc1)c1nc(N)c([N+](=O)[O-])c(N2CCCCC2)n1 | 2 | -0.38 | -3 | / | 2 | 10 | /
Cn1c(=O)c2c(ncn2CC(=O)N/N=C/C=C\c2ccccc2[N+](=O)[O-])n(C)c1=O | -3 | -0.44 | 13 | / | 3 | -15 | /
CC(=O)c1ccccc1OCCCCN1CCCCC1 | -2 | / | / | / | 3 | 17 | /
O=S(=O)(Nc1cccc2cccnc12)c1ccc(S(=O)(=O)N2CCCC2)cc1 | -7 | -0.27 | -33 | 99* | 134* | 69* | 99*
COc1ccc(OC)c(S(=O)(=O)N2CCCC(C(=O)NCCN3CCOCC3)C2)c1 (stereo unspecified) | -3 | / | / | / | 2 | 1 | /
Cc1ccc(/C=C/C(=O)c2ccc([N+](=O)[O-])o2)cc1 | -4 | / | / | / | 189* | 25 | 135*
CC(C)(C)C(=O)N1CCN(c2ccc(NC(=O)c3ccc([N+](=O)[O-])o3)cc2)CC1 | 2 | / | / | / | 59* | 18 | 87*
CCc1ccc(NCCC(=O)c2ccc(Br)cc2)cc1 | -1 | 1.4 | -14 | -2 | 2 | 28 | /
O=C1C(CSCc2ccccc2)NC(=S)N1c1ccccc1 (stereo unspecified) | 1 | -0.29 | -74 | / | 52* | -12 | 34*
CCOC(=O)C1=C(CCl)NC(=O)NC1c1ccc2c(c1)OCO2 (stereo unspecified) | -5 | / | / | / | 44* | 0 | 37*
O=C(COc1ccc(Cl)cc1Cl)Nc1ccc(CN2CCOCC2)cc1 | -1 | / | / | / | 3 | 0 | /
CC(=O)Nc1ccc(C(=O)NCC2(N3CCCCC3)CCCCC2)cc1 | -6 | / | / | / | -1 | -7 | /
CCOC(=O)C1CCCN(Cc2ccccc2OCC)C1 (stereo unspecified) | 2 | -0.22 | -1 | 13 | -1 | 20 | /
O=C(COC(=O)CNC(=O)c1ccc(Cl)cc1Cl)NNC(=O)c1ccccc1F | -4 | / | / | / | 0 | / | /
CCCOc1ccc(N2C(=O)CC(N(O)c3ccccc3)C2=O)cc1 (stereo unspecified) | 5 | 0.1 | 11 | 4 | 192* | 3 | 170*
COc1ccc(C(=O)N/N=C(\C)c2ccccn2)cc1OC | 5 | / | / | / | 355* | 18 | 284*
CC/C(=N/NC(=O)c1ccc2c(c1)OCO2)c1ccccc1O | 4 | / | / | / | 4 | 18 | /
CC(C)(C)c1ccc2c(c1)OC(C(=O)N/N=C/c1ccc([N+](=O)[O-])o1)CO2 (stereo unspecified) | 2 | -1.2 | 14 | / | 81* | 60* | 0
O=C(C=C=Nc1ccccc1)C(=O)N=C=Cc1ccccc1 | 1 | -0.77 | 96* | / | 225* | -35 | 135*
Cc1c(/C=N/Nc2nc3ccccc3[nH]2)c2ccccc2n1C | 2 | -0.31 | -218 | / | 320* | 56* | -1
c1ccc(CN2CCN(c3nc(-c4ccccn4)nc4ccccc34)CC2)cc1 | 13 | -0.088 | -24 | 100* | 82* | -11 | 4
CN(CC(=O)Nc1ccccc1Cl)C(=O)c1ccc(COc2ccccc2)cc1 | -1 | / | / | / | 2 | 1 | /
CCOC(=O)c1c(-c2ccc(-c3ccccc3)cc2)csc1NC(=O)CNCCN(C)C | 10 | / | / | / | 42* | 47 | 119*
SMILES | XBP1 UPR activ | Dynein cargo inh | CHOP inh | Lmaj promast | UPR CHOP act | T cruzi repl | UPR CHOP confirm
C/C(=N/NC(=O)c1ccc(C(C)(C)C)cc1)c1ccccn1 | 0 | / | / | / | 556* | 40 | 372*
CCOC(=O)N1CCN(C(=O)CN(C2CCCCC2)S(=O)(=O)c2ccc(C)cc2)CC1 | -1 | -0.97 | 10 | 34 | -1 | 4 | /
Cc1cccc(-n2nc([N+](=O)[O-])c(=NC3CCN(Cc4ccccc4)CC3)n2O)c1 | -1 | 1.2 | 26 | 47 | -2 | 50 | /
O=C(/C=C/c1ccc(Cl)cc1)c1ccc([N+](=O)[O-])o1 | -6 | / | / | / | 69* | 4 | 22
O=C(CSc1ccccc1)Nc1ccc(S(=O)(=O)Nc2ncccn2)cc1 | 3 | -0.14 | -10 | -8 | 2 | -3 | /
CCOC(=O)c1cnc(-n2nc(C)cc2C)nc1NC1CCCC1 | 19 | 0.99 | 27 | / | 64* | 52 | 20
O=C(CCl)Nc1c2c(nn1-c1ccccc1)CSC2 | -3 | / | / | / | 70* | -14 | 3
Cc1cc(C(=O)CCl)c(C)n1CCc1ccc(F)cc1 | 8 | 0.89 | -407 | 100* | 179* | 73* | 195*
COc1ccc(S(=O)(=O)Nc2c(NC3CCCCC3)c3ccccc3oc2=O)cc1OC | -2 | / | / | / | 0 | -4 | /
Cc1ccc2cccc(NS(=O)(=O)c3ccccc3)c2n1 | 0 | / | / | / | 446* | 54 | 94*
Clc1ccc(CN2CCN(/N=C/c3ccco3)CC2)cc1 | 0 | 0.68 | -9 | -1 | 1 | 1 | /
Cc1ccc2c(C(=O)CCl)c(C)[nH]c2c1 | -6 | -0.94 | -220 | / | 479* | 56* | 274*
O=C(NCC(=O)N1CCN(S(=O)(=O)c2ccccc2)CC1)c1ccc(Br)o1 | -5 | / | / | / | 0 | 0 | /
Cc1cc(SCC(=O)N/N=C/c2ccc(O)c(O)c2)nc2ccccc12 | 59* | / | / | / | 108* | -8 | 42*
Cc1onc(-c2ccccc2)c1C(=O)NNC(=S)NC(=O)c1ccc(Br)cc1 | / | 0.4 | 61 | -7 | / | 5 | /
Cc1ccc(C(=O)Sc2cccccc2=O)cc1 | 0 | / | / | / | 112* | ? | 17
CCOC(=O)c1[nH]c(C)c(C(=O)O)c1C | / | 0.054 | 9 | -24 | / | / | /
Cc1ccccc1CN1CCC(CNC(=O)C2CCCN(c3ncnc4c3nc3n4CCCCC3)C2)CC1 (stereo unspecified) | -4 | / | / | / | -3 | 46 | /
O=[N+]([O-])c1ccc(S(=O)(=O)Nc2ccccn2)cc1 | -3 | / | / | / | -1 | 1 | /
O=C(N/N=C/c1ccc(O)c(O)c1)c1cc(-c2ccccc2)nc2ccccc12 | 34* | / | / | / | 99* | -28 | 25
O=C(OCCc1ccccc1)c1cc(O)c(O)c(O)c1 | 12 | / | / | / | 118* | -39 | 11
C/C(=N\NC(=O)c1cccc(Br)c1)c1ccccn1 | 7 | / | / | / | 535* | 50 | 449*
COc1ccccc1OC(C)C(=O)Nc1nc(-c2ccc(S(=O)(=O)N3CCOCC3)cc2)cs1 (stereo unspecified) | -1 | 0.87 | 18 | 29 | -2 | 20 | /
